In the library only some 1.7% were active in any assay of this set; here they are far more common.
Rev-erbA mod = modulators of Rev-erb alpha DNA binding, primary screen, biochemical, FITC-DNA, fluorescence polarization, uHTS; 370,000 tested, 0.79% active; Nuclear receptor subfamily 1 group D member 1 (Homo sapiens), P20393; activity, % at 10 µM; Rev-erbα–FITC-DNA binding, 90 min; AID 1259318, 2017;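 active = activity above about 14%, limit read from the data; passing the limit was not always enough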
Target sequence (P20393 whole entry, looked up): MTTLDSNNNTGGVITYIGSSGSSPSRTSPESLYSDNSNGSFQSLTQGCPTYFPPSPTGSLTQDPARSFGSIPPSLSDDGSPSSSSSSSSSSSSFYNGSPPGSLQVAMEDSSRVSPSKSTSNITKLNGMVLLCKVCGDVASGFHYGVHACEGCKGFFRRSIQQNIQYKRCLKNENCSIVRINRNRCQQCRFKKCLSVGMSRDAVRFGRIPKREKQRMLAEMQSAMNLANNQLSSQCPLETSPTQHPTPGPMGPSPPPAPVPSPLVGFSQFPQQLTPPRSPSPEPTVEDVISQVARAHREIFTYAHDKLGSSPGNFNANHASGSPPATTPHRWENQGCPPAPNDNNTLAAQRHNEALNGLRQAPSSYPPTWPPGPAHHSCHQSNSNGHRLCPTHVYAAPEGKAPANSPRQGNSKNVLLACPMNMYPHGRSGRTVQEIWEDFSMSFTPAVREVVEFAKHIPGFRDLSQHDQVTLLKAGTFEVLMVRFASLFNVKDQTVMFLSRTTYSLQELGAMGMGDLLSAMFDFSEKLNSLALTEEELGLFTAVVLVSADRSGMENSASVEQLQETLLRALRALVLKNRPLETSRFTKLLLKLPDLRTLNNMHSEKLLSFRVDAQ
HNF4A DNA FP = change in binding of human HNF4A to DNA, primary screen, biochemical, fluorescence polarization, FITC-DNA; Hepatocyte nuclear factor 4-alpha (Homo sapiens), P41235; 1 h; activity change, % at 10 µM; 360,000 tested, 0.3% active; AID 1224865, 2016; in the data active = activity change above about 30%, passing the limit was not always enough
TPT1 inhibitor = Candida albicans TPT1 enzyme inhibitors, primary screen, biochemical, fluorescence polarization; recombinant caTPT1, FP RNA substrate dephosphorylation; inhibition, % at 5 µM; 300,000 tested, 0.81% active; tRNA 2'-phosphotransferase TPT1 (Candida albicans SC5314);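 active = inhibition above the mean of all tested compounds plus 3 SD, set per screening campaign, cut at about 24% in these data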
CSN inh = inhibitors of CSN-mediated cullin deneddylation, primary screen, biochemical, fluorescence polarization, uHTS; COP9 signalosome complex subunit 5 (Homo sapiens), Q92905; Purified CSN, SCF-Nedd8-OG deneddylation; inhibition, % at 12.5 µM; 360,000 tested, 0.38% active; AID 651999, 2013;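 active = pattern-corrected inhibition above about 35%, with an unprinted fluorescence ratio check between 0.5 and 1.5, limit read from the data, passing the limit was not always enough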
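Assay system: purified human Csn5 enzyme expressed in HEK293T cells; Input: 0.24 nM Csn5 enzyme, final concentration; Reagent: 10 nM SCFSkp2-Nedd8OG; Compound dosing: 12.5 µM single point; Times: reaction 90 min, room temperature; Technique: fluorescence polarization readout.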
Numbers stand for hits; . = inactive; / = no result given.

SMILES	Rev-erbA mod	HNF4A DNA FP	TPT1 inhibitor	CSN inh
O=C1c2nc3cc(-c4ccco4)[nH]n3c(=O)c2CN1C1CCCCC1	.	.	.	46
Cc1ccc(S(=O)(=O)N2CCN(C3CC(=O)N(CCc4ccccc4)C3=O)CC2)cc1C (centres undefined)	.	61	.	.
Cc1ccc(C2CC(=O)C=C(Nc3ccc(Cl)cc3)C2)cc1 (centres undefined)	.	35	.	.
C[C@@]12CC(=O)NC1N(C(=O)c1ccccc1)C(c1ccccc1OC(=O)c1ccccc1)C2 (some centres undefined)	.	36	.	.
CSc1nc2ccc3nc(NC(=O)c4ccc(Cl)s4)sc3c2s1	/	.	.	.
Cc1nc(NCCc2ccc(S(N)(=O)=O)cc2)c2c(C)c(C)sc2n1	.	.	.	.
Oc1oc(-c2cccc3ccccc23)nc1/C=N/c1nccs1	.	.	31	.
COc1cc(/C=N/Nc2snc(SC)c2C#N)ccc1O	.	.	.	.
CCOC(=O)CCCSc1nc2sc3c(c2c(=O)[nH]1)CCC3	.	.	.	.
COc1ccc2sc(/C=C/c3ccccc3O)[n+](C)c2c1	.	51	/	.
Cc1ccccc1Nc1nc(Cl)c(C=O)s1	.	.	27	.
CC1=CC(=C2N=C(c3ccccc3)OC2=O)C=C(C)O1	.	.	.	61.8
CN1OC[C@@H]2CN[C@H](c3ccc(N4CCCCC4)cc3)C[C@@H]21	.	/	/	/
CC1(C(=O)Nc2cccc(-n3cnnn3)c2)Cc2ccccc2C(=O)O1 (centres undefined)	.	.	/	101
Cc1nn2c(N)c(C#N)cnc2c1-c1ccccc1	.	.	.	.
CCC(c1nnnn1-c1c(C)cccc1C)N1CCN(CCN2CCOCC2)CC1 (centres undefined)	.	.	/	.
Cc1ccccc1N=Nc1c(N)[nH]n(-c2ccccc2)c1=O	.	/	/	/
COc1ccc(N(C(=O)c2ccncc2)S(=O)(=O)c2ccc(F)cc2)cc1	.	.	.	85
CN(C)c1ccc(C(=O)NCCc2ccccc2-c2ccccc2CCC(=O)NCc2ccccc2)cc1	.	/	/	/
O=C(NCc1n[nH]c(=S)n1-c1ccc(F)cc1)c1ccc(S(=O)(=O)N2CCOCC2)cc1	.	32	.	.
CCCCNc1c(-c2cccc(SC(C)CC)c2)nc2ccc(Cl)cn12 (centres undefined)	.	.	/	.
CCCCC(CC)CN=C(N)NC(N)=NCCCCCCN=C(N)NC(N)=NCC(CC)CCCC (centres undefined)	/	97.6	.	126.9
CN(C)c1ccc(N/C=C/C(=O)c2ccccc2)cc1	.	38.4	.	.
CC(=O)Nc1sc2c(c1-c1nc(-c3ccccc3)cs1)CCN(C(C)C)C2	.	/	/	/
N#Cc1cc([N+](=O)[O-])ccc1NC(=O)COC(=O)CN1C(=O)C2CCCCC2C1=O (centres undefined)	.	.	/	.
SMILES	Rev-erbA mod	HNF4A DNA FP	TPT1 inhibitor	CSN inh
Cc1cccc(C)c1NC(=O)C1(C)CSCC(=O)N1Cc1ccco1 (centres undefined)	.	39.7	/	94.2
COc1ccc(/C=C(\C#N)C(=O)Nc2cccc3ncccc23)cc1OC	.	.	.	.
CCCCCCCCCCCCOC(=O)CS(=O)(=O)O	.	/	/	/
CCOC(=O)c1c(NC(=O)COC(=O)Cn2c(C)nc3ccccc32)sc2c1CCCC2	.	.	.	43
O=C(O)c1cccc(-n2cccc2/C=C2/NC(=O)N(c3cccc(Cl)c3)C2=O)c1	.	.	.	35
O=C(Cn1c(-c2cncs2)nc2ccccc21)N1CCOCC1	.	/	/	/
Cc1cc(-c2csc(NC(=O)c3ccc(C#N)cc3)n2)c(C)n1Cc1ccco1	.	.	.	41
O=C(CSc1ncccc1C(=O)O)c1cccc(C(F)(F)F)c1	.	56	.	.
C/C(=N/NC(=O)CN1CCN(Cc2ccccc2Cl)CC1)c1cccc(O)c1	.	/	/	/
CCc1ccc(C2=NN(S(C)(=O)=O)C(c3cccs3)C2)cc1 (centres undefined)	.	91.6	.	.
CCCCCCC(=O)NC1CCCCN(C)C1=O (centres undefined)	.	/	/	/
Cc1cc(C(=O)O)ccc1-c1ccc(/C=C2\SC(=O)N(CC(=O)Nc3ccc4c(c3)OCO4)C2=O)o1	.	36	/	.
C[C@@H]1COc2cccc(N3CCCC3)c2S(=O)(=O)N1	.	/	/	/
C[C@@H]1C=CCCO[C@]12C(=O)N(Cc1ccc(Br)cc1)c1ccccc12	.	/	/	/
O=C(Nc1nc2ccccc2n1CCOc1ccccc1)c1ccco1	.	.	.	.
CCOc1ccc(CCNC(=O)COC(=O)CCC(=O)c2cccs2)cc1OCC	.	.	/	38
COc1ccc(-n2c(SCC(=O)Nc3ccc(Oc4ccccc4)cc3)nnc2-c2ccco2)cc1	.	/	/	/
CCNC(=S)N1CCNC(=O)C1CC(=O)OC (centres undefined)	.	.	.	81
O=Cc1ccc(-c2nc3ccccc3s2)o1	.	.	.	.
O=C(O)c1ccc(COc2ccccc2/C=C2/NC(=O)N(c3cccc(Cl)c3)C2=O)cc1	.	.	.	45
Cc1[nH]c2ccccc2c1C(=O)c1c(N)[nH]c(C(=O)c2ccc(Br)cc2)c1-c1ccc(Br)cc1	.	/	/	/
CN(C)c1nc(SCC#N)nc(N2CCOCC2)n1	.	43	.	.
COc1ccc(NC(=O)CCn2c(=S)[nH]c3ccccc3c2=O)cc1Cl	.	42	/	.
O=[N+]([O-])c1ccc(N/N=C/c2ccc(OCc3cccc4ccccc34)cc2)nc1	.	35	.	70
Cc1ccc(C)c2nc(SCC(=O)Nc3ccc4c(c3)OCO4)c(C#N)cc12	.	.	.	.
SMILES	Rev-erbA mod	HNF4A DNA FP	TPT1 inhibitor	CSN inh
Cc1ccc(-c2nc3cccnc3s2)cc1NC(=O)C1c2ccccc2Oc2ccccc21	.	40	/	36
Cc1nc(N2CCN(c3ccccn3)CC2)c2c(C)c(C(=O)Nc3ccccc3F)sc2n1	.	.	.	.
Cc1cc(C)n2c(NC3CCCCC3)c(CC(C)C)nc2n1	.	108	/	.
COC(=O)C1CN(Cc2ccccc2)CCS(=O)(=O)N1Cc1cn(Cc2ccc(F)cc2)nn1 (centres undefined)	.	/	/	/
Cc1ccc(NCN2C(=O)c3ccccc3C2=O)c(C)n1	.	/	/	/
COc1ccccc1Cc1c(-c2cccc(Cl)c2)nc2c3ccccc3ccn12	.	/	/	/
CCCCCCCCC(=O)c1c(OC)oc(C=O)cc1=O	.	.	/	68

High-throughput results from PubChem BioAssay.
